From ChEMBL document CHEMBL1134605, “Cytotoxic responses to aromatic ring and configurational variations in alpha-conidendrin, podophyllotoxin, and sikkimotoxin derivatives” (J Med Chem, 2001)
Values after ≈ are worked out from the molar mass of the structure shown.

What was measured:
[1] = test system: CCRF-CEM; experiment: Cytotoxicity was assessed using human leukemic cell line CCRF-CEM; type: functional, cell-based
In short: (§1)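 Viability was read by a modified tetrazolium dye reduction method. Cells were harvested in logarithmic growth and seeded at 6.7 × 10^4 cells/well. They were grown in RPMI 1640 with L-glutamine and 10% FBS and cultured with the compounds. The IC50 was taken as the read-out.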

[2] = test system: CCRF-CEM; experiment: Relative potency in comparison to etoposide; type: functional, Homo sapiens
In short: (§2)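 Relative potency compares each compound with etoposide, the reference, using IC50s from the same modified tetrazolium dye reduction viability assay. Cells were seeded at 6.7 × 10^4 cells/well in RPMI 1640 with L-glutamine and 10% FBS.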

[3] = test system: HL-60; experiment: Cytotoxicity was assessed using vincristine-resistant human leukemic cell line HL60/Vinc; type: functional, cell-based
In short: (§3)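 Modified tetrazolium dye reduction viability assay on log-phase cells seeded at 6.7 × 10^4 cells/well in RPMI 1640 with L-glutamine and 10% FBS, cultured with compounds. HL60/ADR overexpresses MRP but not Pgp; HL60/Vinc overexpresses Pgp but not MRP. IC50 values are averages of 2 determinations from a single experiment.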

[4] = test system: HL-60; experiment: Resistance factor was determined using the ratio of (IC50) of drug resistance cells/drug sensitive cells in HL60/Vinc cell line; type: functional, Homo sapiens
In short: (§4)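 Resistance factor = IC50 in the drug-resistant line (HL60/ADR, which overexpresses MRP, or HL60/Vinc, which overexpresses Pgp) divided by IC50 in the drug-sensitive cells. IC50s came from the tetrazolium dye reduction viability assay, as averages of 2 determinations in a single experiment.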

[5] = test system: HL-60; experiment: Resistance factor was determined using the ratio of (IC50) of drug resistance cells/drug sensitive cells in HL60/ADR cell line; type: functional, Homo sapiens; in short: as §4
[6] = test system: HL-60; experiment: Cytotoxicity was assessed using drug-sensitive human leukemic cell line HL60/S; type: functional, cell-based; in short: as §1
[7] = test system: HL-60; experiment: Cytotoxicity was assessed using adriamycin-resistant human leukemic cell line HL60/ADR; type: functional, cell-based; in short: as §3
[8] = test system: CCRF-CEM; experiment: Relative potency compared to cytotoxicity against CCRF-CEM cell line of etoposide; type: functional, Homo sapiens; in short: as §2
[9] = test system: HL-60; experiment: Relative potency compared to cytotoxicity against HL60/S cell line of etoposide; type: functional, Homo sapiens; in short: as §2
[10] = Homo sapiens, HL-60, read-out: IC50

Row | Compound | IC50 [1] | Relative potency [2] | IC50 [3] | RF [4] | RF [5] | IC50 [6, 10] | IC50 ([7]; hl-60) | Relative potency [8] | IC50 [7, 10] | Relative potency [9] | IC50 ([6]; hl-60)
1 | COc1cc([C@@H]2c3cc4c(cc3[C@@H](O[C@@H]3O[C@@H]5CO[C@@H](C)O[C@H]5[C@H](O)[C@H]3O)[C@H]3COC(=O)[C@H]23)OCO4)cc(OC)c1O [ETOPOSIDE] | 1.15 µg/mL (≈ 1.95 µM) | 1 | 18.1 µg/mL (≈ 30.7 µM) | 11 | 33 | 1.64 µg/mL (≈ 2.79 µM) | 54.94 µg/mL (≈ 93.3 µM) |  |  |  | 
2 | COc1ccc([C@H]2c3cc(OC)c(OC)cc3C[C@H]3COC[C@@H]32)cc1OC | 21.9 µg/mL (≈ 59 µM) |  | 14.7 µg/mL (≈ 39.8 µM) | 0.4 | 0.7 | 36.3 µg/mL (≈ 97.9 µM) |  | 0.05 | 26.1 µg/mL (≈ 70.3 µM) | 0.05 | 
3 | COc1cc([C@H]2c3cc4c(cc3C[C@H]3COC[C@@H]32)OCO4)cc(OC)c1OC | 8.15 µg/mL (≈ 21.2 µM) |  | 3.06 µg/mL (≈ 7.96 µM) | 0.4 | 0.7 | 7.09 µg/mL (≈ 18.5 µM) |  | 0.14 | 4.86 µg/mL (≈ 12.6 µM) | 0.23 | 
4 | COc1cc([C@@H]2c3cc4c(cc3C[C@H]3COC[C@@H]32)OCO4)cc(OC)c1OC | 0.043 µg/mL (≈ 0.112 µM) |  | 0.015 µg/mL (≈ 0.039 µM) | 0.5 | 0.6 | 0.03 µg/mL (≈ 0.078 µM) |  | 27 | 0.019 µg/mL (≈ 0.0494 µM) | 54.8 | 
5 | COc1ccc([C@@H]2c3cc(OC)c(OC)cc3C[C@H]3COC[C@@H]32)cc1OC | 38.5 µg/mL (≈ 104 µM) |  | 36.1 µg/mL (≈ 97.4 µM) | 0.3 | 0.2 |  |  | 0.03 | 23.3 µg/mL (≈ 63 µM) | 0.01 | 117.178 µg/mL (≈ 316 µM)
6 | COc1cc2c(cc1OC)C(c1cc(OC)c(OC)c(OC)c1)[C@H]1COC[C@@H]1C2 (some centres not stated) | 0.47 µg/mL (≈ 1.17 µM) |  | 0.314 µg/mL (≈ 0.784 µM) | 0.6 | 0.7 | 0.533 µg/mL (≈ 1.33 µM) |  | 2.4 | 0.362 µg/mL (≈ 0.904 µM) | 3.08 | 
